# Measured values: ChEMBL document CHEMBL4513216, “Probing the Open Global Health Chemical Diversity Library for Multistage-Active Starting Points for Next-Generation Antimalarials” (ACS Infect Dis, 2020)
# Test: Toxicity liver stage against HepG2, at 10uM
# Format: cell-based
# Set-up: test concentration 10 uM, cell line HepG2-A16-CD81EGFP
# Conditions: human, HepG2-A16-CD81EGFP cells; read-out: INHIBITION
# Outline: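 Uninfected HepG2-A16-CD81EGFP cells, 3 × 10^3 per well, 1536-well, plated on prespotted compound at 10 μM final, parasite-free screening media added to match infected plates; puromycin 10 μM positive, DMSO 0.5% negative; run in parallel with 48 h PbLuc assay at 37 °C, 5% CO2; viability by CellTiter-Glo luminescence, normalized to controls.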
row,SMILES,cytotoxicity at 10 µM [%]
1,Cc1ccc(CN2CCc3ncnc(-c4ccc(F)cc4)c3CC2)o1,-9.49
2,Cc1cc(N2CCCC2c2cccnc2)nc(C)n1 (centres undefined),-8.3
3,N#Cc1ccccc1CN1C[C@H]2CC[C@@H](C1)N(CC1CC1)C2=O,-11.4
4,Cc1c[nH]nc1C1CN(Cc2cnn(-c3ccccc3C(=O)O)c2)C1,3.32
5,Cc1cnn(CCNCC(=O)NCC2(c3ccccc3)CCC2)c1,5.87
6,COCCN(Cc1cccs1)c1nc(CCN)nc2ccccc12,4.49
7,CC(C)CN1CCN(C)C2(CCN(c3nccs3)CC2)C1=O,-5.4
8,CNC(=O)c1cc(C)nc(C2(C)CCCN2c2cc(C)ncn2)n1 (centres undefined),2.15
9,Cn1cc(C2CCCN2C(=O)CCCOc2ccc(F)cc2F)cn1 (centres undefined),-7.54
10,COC(=O)c1ccc(Cn2nc(C)cc2C)c(F)c1,4.11
11,COc1cc2nc(C)sc2cc1NC(=O)C(C)NC(N)=O (centres undefined),-9.93
12,CNC(=O)N1CCC2(CC1)C(=O)N(C)c1c(F)cccc12,-5.86
13,Cn1nc(C(=O)N2CCCC2)c(F)c1NC(=O)Cc1ccccc1,1.41
14,CC(NCc1ccc(F)cc1)c1ccc(OCC(=O)NC2CC2)cc1 (centres undefined),3.99
15,CCN(CC)c1ncc(S(=O)(=O)c2cccc(C)c2)c(N)n1,-0.707
16,CCc1cnc(CN2CCC(N(C)Cc3noc(C4CC4)n3)C2)o1 (centres undefined),-10.2
17,Cc1cccn2c(=O)cc(OC(=O)c3ccc(OC(C)C)cc3)nc12,10
18,CNC(=O)c1nc2c(s1)CCN(C(=O)c1ccccc1)CC2,11.1
19,CNC(=O)CN1CCC(CN(C)Cc2ccc(C)cc2C)CC1,4
20,Cc1cccc(-n2ncc3c(=O)n(CCN4CCCCC4)cnc32)c1C,-6.57
21,CN(CCC1CCCCO1)c1nncc(-c2ccccc2)n1 (centres undefined),1.37
22,CC(=O)NCC(=O)N1Cc2nccn2CC(CN(C)C(C)C)C1 (centres undefined),-75.7
23,Cn1ccnc1COc1ccc(CSc2nncn2C2CC2)cc1,3.67

row,SMILES,cytotoxicity at 10 µM [%]
1,Cc1cccc(-c2noc(CN3CCCCC3Cn3cncn3)n2)c1 (centres undefined),-4.32
2,NC(=O)CN(C(=O)c1cccc(C(F)(F)F)c1)C1CCCC1,-0.296
3,Cc1cc(C(=O)N2CCn3cc(CN(C)C)nc3C2)no1,-80.5
4,Cc1ccc(C(C)NC(=O)CCc2cnn(C)c2)cc1F (centres undefined),-0.348
5,O=C(NC1CCCN(CCc2ccccc2)C1)c1ccccn1 (centres undefined),-5.42
6,O=C(O)C1CCCCN1C(=O)c1cccc(C(F)(F)F)c1 (centres undefined),-5.95
7,Cc1nc(CNCC2CCCN(C(=O)OC(C)(C)C)C2)cs1 (centres undefined),-18.2
8,O=C1CCCN1CC1CN(C(=O)N2CCOCC2)Cc2nccn2C1 (centres undefined),-1.05
9,Cn1nc(CN2CCCCC2)c2c1CN(C(=O)c1cccc(C#N)c1)C2,-2.21
10,COC1COC2(CCN(Cc3cccc(Cl)c3)CC2)C1 (centres undefined),-1.31
11,O=C(Nc1ccccc1)N1CC(C(=O)N2CCCC2)C2(CCOCC2)C1 (centres undefined),-82.4
12,Cn1cccc1-c1cc(C(=O)N2CCCC2C(F)(F)F)[nH]n1 (centres undefined),-0.968
13,O=C1CCCN1CCc1noc(-c2ccc3[nH]cnc3c2)n1,8.74
14,O=C(CCc1ccncc1)NCc1csc(Br)c1,-15.5
15,CC(C)COCCNC1CCN(c2ccccn2)CC1,-2.12
16,Cc1cnc(CNC(=O)C2CCOc3ccccc3C2)cn1 (centres undefined),-2.21
17,Cc1nc(C)n(CC2CCCN2Cc2nc(-c3ccoc3)no2)n1 (centres undefined),-8.48
18,CN1C[C@H]2N(c3ncccn3)CCC[C@@]2(C(=O)NCC2CC2)C1,-103
19,Cc1nccn1Cc1nnc(C2CCCN(Cc3cccnc3)C2)n1C (centres undefined),-6.15
20,CS(=O)(=O)N1CC2(CCN(C3CCCCC3)CC2)Cc2ccccc21,4.92
21,CCn1cnnc1C1CCN(C(=O)c2cccc(-n3cccc3)c2)CC1,4.56
22,CS(=O)(=O)c1ccc(C(=O)NCCNc2ncccn2)cc1,-5.15
23,C=Cn1ncc(CN2C[C@@H]3CCCN3C[C@@H]2CCSC)c1C,0.026

row,SMILES,cytotoxicity at 10 µM [%]
1,COC(=O)CCN(CC1CCCO1)C(=O)CCc1ccc(OC)cc1 (centres undefined),7.39
2,CC(=O)N1N=C(Cc2ccccc2)OC1C(=O)NCC(=O)OC(C)(C)C (centres undefined),0.15
3,NC(=O)N1CCCC(C(=O)Nc2cccc(Cl)c2)C1 (centres undefined),8.16
4,Cn1cc(C(=O)N2CCCC(c3ncc[nH]3)C2)cn1 (centres undefined),1.95
5,Cc1cc(CSCc2cc(C)on2)on1,6.42
6,Cc1noc(C2(C)CCCN(C(=O)C(C)C)C2)n1 (centres undefined),-3.97
7,Cn1cc(C2CCCN2Cc2csc(-c3ccccc3)n2)cn1 (centres undefined),-2.48
8,O=C1CCCc2[nH]c(=O)c(C(=O)N3CCc4ccccc4C3)cc21,14.6
9,CN(CC1CC1)c1ccc2ccc(C(=O)NCCN3CCOCC3)cn12,5.57
10,CCCNCc1ccc(OCc2ccc3c(c2)OCCO3)cc1,3.49
11,COc1ccc(C(=O)NCC(c2cccn2C)N2CCN(C)CC2)cc1 (centres undefined),8.19
12,COCC[C@]1(O)CCN(Cc2ccccn2)C[C@H]1C,-7.72
13,CCCOCC(=O)NC1CCc2nc(C)cn2C1 (centres undefined),-2.88
14,CCCc1nnsc1C(=O)N1CCCC1(C)C(=O)N1CCOCC1 (centres undefined),12
15,Brc1cccc(-c2noc(C3COCCO3)n2)c1 (centres undefined),8.71
16,CCc1nccn1-c1cncc(C2CCCN2Cc2ccc(F)cc2)n1 (centres undefined),-1.44
17,CCc1ccsc1C(=O)N1CCS(=O)(=O)CC1,5.36
18,CC(C)(O)CCc1cccc(C(=O)NCc2cnn3cccnc23)c1,-44.8
19,CN1CCN(C(=O)C2CCN(c3cccnn3)C2)CC1 (centres undefined),-32.4
20,COc1ccc(CNC2CCN(c3ccccc3)C2)c(OC)c1OC (centres undefined),7.49
21,CC(C)N(Cc1ccc(C#N)cc1)C(=O)Nc1ccncc1,3.9
22,COc1ccccc1Oc1cncc(C2CCCN(CC(N)=O)C2)n1 (centres undefined),-15.5
23,Cc1cnn(CCCNC(=O)NC(C)C(=O)Nc2ccccc2)c1 (centres undefined),7.04

row,SMILES,cytotoxicity at 10 µM [%]
1,Cc1c(Br)cc2c(c1C)OCC(N(C)C)C2=O (centres undefined),-13.1
2,CCN(Cc1ccc2c(c1)OCO2)C(=O)c1cccnc1O,-9.51
3,CCn1nc(C)c(CCNC(=O)c2cccc(NCC(=O)O)c2)c1C,15.2
4,Cn1ccc2c(C(=O)N3CCN(C(=O)C4CCCC4)CC3)cccc21,-0.53
5,O=C(c1csc(-c2ccccn2)n1)N1CCCC1Cn1cccn1 (centres undefined),-3.69
6,COc1ccc(Cl)cc1S(=O)(=O)N(C)CC(=O)Nc1ccon1,-3.75
7,Cn1cccc(NC(=O)NCCOCc2ccccc2)c1=O,-37.8
8,Cc1cc(CN(C)C(=O)C(c2ccccc2)N2CCSCC2)no1 (centres undefined),-1.49
9,CC(C)Oc1ncccc1CNC(=O)Nc1ccccn1,-9.41
10,CC(C)NC(=O)[C@@H]1CCO[C@@H]2CCN(c3ncccn3)C[C@@H]21,7.92
11,CCCc1nc(C)c(C(=O)NCCN2CCOCC2)s1,-7.75
12,CCN1Cc2cc3c(cc2NCCC1=O)OCO3,-7.44
13,CCOCC(=O)NC1(c2cccc(Br)c2)CC1,-11.3
14,COc1ccc(C(=O)N2CCOc3ccncc32)cc1,12.8
15,CSc1ccc(-c2noc(CN(CC(C)C)CC(C)C)n2)cc1,-3.7
16,COc1ccc2c(c1)OCC(Cc1cc(C(=O)N3CCCC3)ccn1)C2 (centres undefined),-0.675
17,C=C(C)CN1CCC(NC(=O)NCCc2ccc(N(C)C)cc2)CC1,2.2
18,COc1c(C2CCCN2Cc2nc(C)c(C)o2)c(C)nn1C (centres undefined),-2
19,O=S(=O)(c1cc(F)ccc1F)n1cc(Cl)cn1,4.52
20,Cc1cc(C)c(CNC(=O)NCC2CCCO2)c(=O)[nH]1 (centres undefined),-3.76
21,CCc1nnc(C(C)N2CCC(NC(=O)C3CCCCC3)CC2)o1 (centres undefined),-8.35
22,CC(C)CN1CCC(NC(=O)c2ccc(F)cc2I)CC1,-33.9
23,CCc1nc(CC(=O)N2CCn3c(CC)nnc3C2)cs1,-11.4

row,SMILES,cytotoxicity at 10 µM [%]
1,COc1c(C2CCCN2CC(=O)Nc2cc(C)on2)c(C)nn1C (centres undefined),-1.19
2,CNC(=O)c1cccc(NC(=O)NC(C)c2cc(C)oc2C)c1C (centres undefined),-9.26
3,Cc1nc(CN2CCN(C(=O)Cc3cccc(Cl)c3)CC2)no1,-4.76
4,COCc1nnc(C(=O)N(C)Cc2ccc(OC)cc2)o1,-0.164
5,Cc1cc2nc(SCC(=O)N3CCCCC3)n(C)c(=O)c2[nH]1,5.56
6,CC(C)(C)NC(=O)N1CCN(Cc2cccnc2)CC1,10.3
7,COc1ccc(OC2CCN(C(=O)c3ccc(C)[nH]c3=O)CC2)cc1,-3.22
8,COc1cc(-n2cc(CCO)cn2)ccc1NC(C)=O,9.81
9,Cc1nc2c(c(=O)n1C)CCN(C(=O)CCc1ccccn1)CC2,14
10,Cn1cccc1CN(C(=O)CC(CC(=O)O)c1cccs1)C1CC1 (centres undefined),2.27
11,Cc1cc(C(=O)N[C@H]2Cc3ccccc3[C@@H]2N)c(=O)[nH]c1C,11.2
12,COc1ccccc1CNC(=O)c1ccccc1-n1cnc(CN)c1,-10.6
13,Cc1cc(N2CCC3(CCC(=O)N(CC4CC4)C3)CC2)nc(N)n1,6.92
14,Cc1cccc(C(=O)Nc2c(C(N)=O)n[nH]c2C)c1C,-1.49
15,CCC1CCCCN1C(=O)Cn1nc(-c2ccc(C)s2)cc(N)c1=O (centres undefined),2.64
16,CCCc1nnc(N2CCC(C3CCN(C)CC3)CC2)o1,-11.7
17,COc1ccc(NC(=O)Cc2c(C)nn(C)c2C)cc1F,10.1
18,CC(C)NC(=O)CC(C)NCc1ccc(F)cc1Cl (centres undefined),-40.7
19,COc1c(CNCc2ccc(N3CCCC3)nc2)c(C(C)C)nn1C,-11.5
20,Cc1ncc(CNCCO)c2cc(C(=O)c3ccc(Br)cc3)oc12,15.2
21,Cc1nc(C)n(CCNS(=O)(=O)NCc2ccccc2)n1,-11.4
22,Cc1ccc(CN2C(=O)CCC23CCC(NCC2CCOC2)CC3)cc1 (centres undefined),-4.75
